Measured values as given in ChEMBL document CHEMBL4145606, “Microcystins Containing Doubly Homologated Tyrosine Residues from a Microcystis aeruginosa Bloom: Structures and Cytotoxicity” (J Nat Prod, 2018).
Starred links: 1 amine or outer side, 2 acyl side, 3 side chain; linkers in the order of their positions; H or OH if unused. Positions of bridges follow the written chain, without caps; N, C: chain ends. Non-standard residues stand in square brackets, D forms with d. Residues, ends and D or L forms follow the SMILES beside them. Adda = CO[C@@H](Cc1ccccc1)[C@@H](C)/C=C(C)/C=C/[C@H](N[*:1])[C@H](C)C(=O)[*:2]; dAsp(3S-Me) = C[C@H](C(=O)[*:3])[C@@H](N[*:1])C(=O)[*:2]; d(γGlu) = O=C(O)[C@@H](CCC(=O)[*:2])N[*:1]; NMeDha = C=C(NC)C(=O)O

Tests used:
A549 = test: Cytotoxicity against human A549 cells assessed as reduction in cell viability after 72 hrs by MTT assay; type: functional, cell-based
Outline: (§1)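 Cells seeded in 96-well plates and incubated overnight at 37 °C. Treated with a range of concentrations (∼35 to 0.1 μM) for ∼72 h at 37 °C. Viability read by MTT assay. EC50 estimated from the dose-response curves.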

HCT-116 = test: Cytotoxicity against human HCT116 cells assessed as reduction in cell viability after 72 hrs by MTT assay; type: functional, cell-based; outline: as §1

| SMILES | Activity (A549) | EC50 (A549) [µM] | Activity (HCT-116) | EC50 (HCT-116) [µM] |
| --- | --- | --- | --- | --- |
| C=C1C(=O)N[C@H](C)C(=O)N[C@@H](CCc2ccc(O)cc2)C(=O)N[C@@H](C(=O)O)[C@H](C)C(=O)N[C@@H](CCCc2ccc(O)cc2)C(=O)N[C@@H](/C=C/C(C)=C/[C@H](C)[C@H](Cc2ccccc2)OC)[C@H](C)C(=O)N[C@@H](C(=O)O)CCC(=O)N1C | Dose-dependent effect | 0.36 | Dose-dependent effect | 3.3 |
| C=C1C(=O)N[C@H](C)C(=O)N[C@@H](CCCc2ccc(O)cc2)C(=O)N[C@@H](C(=O)O)[C@H](C)C(=O)N[C@@H](CCCNC(=N)N)C(=O)N[C@@H](/C=C/C(C)=C/[C@H](C)[C@H](Cc2ccccc2)OC)[C@H](C)C(=O)N[C@@H](C(=O)O)CCC(=O)N1C | – | 18 | – | > 35 |
| C=C1C(=O)N[C@H](CC(C)C)C(=O)N[C@@H](CC(C)C)C(=O)N[C@@H](C(=O)O)[C@H](C)C(=O)N[C@@H](Cc2ccc(O)cc2)C(=O)N[C@@H](/C=C/C(C)=C/[C@H](C)[C@H](Cc2ccccc2)OC)[C@H](C)C(=O)N[C@@H](C(=O)O)CCC(=O)N1C (Y[Adda][d(γGlu)][NMeDha][dL]L[dAsp(3S-Me)]-OH; lactam N-7) | Dose-dependent effect | 1.3 | Dose-dependent effect | 11 |
| C=C1C(=O)N[C@H](C)C(=O)N[C@@H](CC(C)C)C(=O)N[C@@H](C(=O)O)[C@H](C)C(=O)N[C@@H](CCCNC(=N)N)C(=O)N[C@@H](/C=C/C(C)=C/[C@H](C)[C@H](Cc2ccccc2)OC)[C@H](C)C(=O)N[C@@H](C(=O)O)CCC(=O)N1C [MICROCYSTIN-LR] (R[Adda][d(γGlu)][NMeDha][dA]L[dAsp(3S-Me)]-OH; lactam N-7) | – | > 35 | – | 35 |
